Assay [1] is filed under the species Rattus norvegicus. The experiment in a line: […] on [Ca2+] release from the intracellular stores of permealized hepatocytes. In kind it is functional. The settings on record: Hepatocyte. The gist of the method:
(§1)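 Permeabilized rat hepatocytes loaded with 45Ca2+ to steady state (5 min, 37 °C) in cytosol-like medium pH 7.0 with ATP 1.5 mM, creatine phosphate 5 mM, creatine phosphokinase 5 units/mL, FCCP 10 µM. Thapsigargin (1.25 µM) added, agonist 30 s later, store Ca2+ measured by rapid filtration after 60 s. Four-parameter logistic fit gives EC50, Hill slope, maximal release; three experiments.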

Assay [2] in a line: Hill coefficient, measured using equilibrium competition binding with [3H]Inositol(1,4,5)P3.
Assay [3] can be described thus: Ratio to Ins(1,4,5)P3 was measured(ratio greater than 1 denotes greater affinity and less than -1 denotes lesser affinity).
Assay [4] is filed under the species Rattus norvegicus. Nature of the assay: Fraction of total [Ca2+] stores released by a maximal concentration of the compound. In kind it is functional. The gist of the method:
as §1

A short description of assay [5]: Binding affinity towards rat liver membrane, measured using equilibrium competition binding with [3H]Inositol(1,4,5)P3.
The test system of assay [6] is Hepatocyte. The experiment in a line: Hill coefficient for the effect on [Ca2+] release from the intracellular stores of permealized hepatocytes. In kind it is cell-based. In outline:
as §1

Assay [7] can be described thus: Ratio to Ins(1,4,5)P3, for the effect on [Ca2+] release from the intracellular stores of permealized hepatocytes (ratio greater than 1 denotes greater potency and less than -1 denotes lesser potency). In kind it is functional, Hepatocyte.

SMILES strings stand for the structures.

Turning to `O=P(O)(O)O[C@H]1CO[C@@H]2[C@H](O)[C@@H](OP(=O)(O)O)[C@H](OP(=O)(O)O)[C@@H](O)[C@@H]2OC1`, a half-maximal response in assay [1] (EC50) required 1230 nM. Further, the Hill coefficient was 1.12 in assay [2] and 2.9 in assay [6]. The Ratio in assay [3] and in assay [7] was -14 throughout. The Max response in assay [4] is reported as 59%. In addition, the dissociation constant Kd in assay [5] was determined as 62 nM.
As to `O=P(O)(O)O[C@@H]1CO[C@@H]2[C@H](O)[C@@H](OP(=O)(O)O)[C@H](OP(=O)(O)O)[C@@H](O)[C@@H]2OC1`, the response in assay [1] was half-maximal at 1650 nM (EC50). Besides, the values for the Hill coefficient in assay [2] and in assay [6] were 1.01 and 2.61, respectively. Moreover, the Ratio in assay [3] was -21; in assay [7], -18. In addition, the Max response in assay [4] was 59%. In assay [5], this molecule gave a Kd of 98 nM.
As to `Nc1ncnc2c1ncn2[C@@H]1O[C@H](CO)[C@@H](O[C@H]2O[C@H](CO)[C@@H](OP(=O)(O)O)[C@H](OP(=O)(O)O)[C@H]2O)[C@H]1OP(=O)(O)O` [ADENOPHOSTIN A], a half-maximal effect in assay [1] (EC50) was put at 9.2 nM. Also, the Hill coefficient in assay [2] was determined as 1.17; in assay [6], 2.99. The Ratio came out at 8.3 in assay [3] and 9.8 in assay [7]. The Max response in assay [4] is listed as 49%. In assay [5], the dissociation constant (Kd) was 0.55 nM.
In turn, `O=P(O)(O)O[C@@H]1[C@H](O)[C@H](O)[C@@H](OP(=O)(O)O)[C@H](OP(=O)(O)O)[C@H]1O` [INS(1,4,5)P3] returned an EC50 in assay [1] of 90 nM. Besides, the Hill coefficient in assay [2] was 1.16; in assay [6], 1.48. In addition, the Ratio in assay [3] and in assay [7] was 1 each time. Also, in assay [4], the Max response is on record as 59%. The same molecule displayed a dissociation constant Kd in assay [5] of 4.56 nM.

For the origin of these results see ChEMBL document CHEMBL1134512, “Bicyclic analogues of D-myo-inositol 1,4,5-trisphosphate related to adenophostin A: synthesis and biological activity” (J Med Chem, 2001).
